Entries after “also recorded” stand apart in the source; their conditions may differ. Where two headings read alike, the source gives them in different places. Blank lines part the entries; values can stand above or below the compound they belong to.
Legend:
[1] = Phase I multiple ascending dose study of ALZ-801 capsule and tablet; type: in vivo, human; conditions: plasma; for Tmax / half-life / AUC / Cmax: both, human, oral; for half-life: t ½; for Cmax: C max; for lower C max for 265 mg tablet than 256.5 mg capsule: fed state
[2] = Single-dose ALZ-801 immediate-release tablet PK and food effect study; type: in vivo, human; conditions: plasma; for Cmax: C max
[3] = Urine drug recovery, renal clearance and estimate of oral bioavailability; type: in vivo, human; conditions: Cohort D, 24-h urine; for CL renal: both, human, urine and plasma, oral, 265 mg, CLr, mean ± SD
Outline: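 Cohort D: 265 mg immediate-release tablet in the fed state (meal 30 min pre-dose), once on day 1, twice daily days 2–6, once on day 7. Urine was collected over 24 h on days 1 and 7 and assayed by LC-MS (LLOQ 30 ng/mL ALZ-801, 100 ng/mL tramiprosate). Renal clearance was calculated as Ae divided by plasma AUC24.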

[4] = Summary of clinical safety and tolerability in phase I SAD and MAD studies; type: in vivo, human
Outline: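 Healthy volunteers received oral ALZ-801 as capsule or tablet, fasted or fed, in single and multiple-dose placebo-controlled studies. AEs were logged from first dose to discharge and at a follow-up call, then coded with MedDRA v18.1. QTc and safety laboratory tests were monitored against withdrawal criteria. Summaries are given as cases or cases (%).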

[5] = Safety and tolerability, tablet single ascending dose study; type: in vivo, human
[6] = cited from earlier work; for ADAS-cog difference compared with placebo: oral tramiprosate
[7] = Bridging clinical dose analysis and projection of brain drug exposure; design: species or system human; conditions: for projected plasma tramiprosate AUC12: oral ALZ-801 265 mg twice daily, steady state
Outline: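 Projected from human plasma tramiprosate AUC after oral tablet: linear regression of steady-state dose vs AUC for 205 and 342 mg fed, with accumulation factor from Study 2 day 7/day 1 and modelled Study 3 data. Benchmark was the plasma AUC12 of the earlier 150 mg twice-daily tramiprosate trial. Brain exposure scaled by rodent brain/plasma ratio (14C-tramiprosate, single and steady-state).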

[8] = system: brain amyloid plaque load; conditions: chronic oral treatment, TgCRND8 mice; cited from earlier work
[9] = Phase I single ascending dose study of ALZ-801 loose-filled capsule; type: in vivo, human; conditions: both, human, plasma, oral, 100 mg, Plasma tramiprosate t ½, mean ± SD
Outline: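 Single fasted oral loose-filled capsules; 172 mg in 36 healthy subjects over 50 y (parallel, randomized 1:1:1), 300 mg in 15 subjects over 50 y. Plasma sampled over 48 h into K3 EDTA on ice, spun 2000g 10 min 4 °C, stored at or below −20 °C. LC-MS assay; non-compartmental analysis; Tmax as median (range).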

[10] = 265 mg, AUC12, plasma, Day 1, fed, ALZ-801 tablet 265 mg (Cohort D), mean ± SD
[11] = 265 mg, AUC12, plasma, Day 7, fed, ALZ-801 tablet 265 mg twice daily (Cohort D), mean ± SD
[12] = 265 mg, AUC24, plasma, Day 1, fed, ALZ-801 tablet 265 mg (Cohort D), mean ± SD
[13] = 265 mg, AUC24, plasma, Day 7, fed, ALZ-801 tablet 265 mg twice daily (Cohort D), mean ± SD
[14] = 265 mg, Day 1, fed, ALZ-801 tablet 265 mg (Cohort D), mean ± SD
[15] = 265 mg, T max, Day 1, fed, ALZ-801 tablet 265 mg (Cohort D), mean ± SD
[16] = 265 mg, T max, Day 7, fed, ALZ-801 tablet 265 mg twice daily (Cohort D), mean ± SD
[17] = 265 mg, Day 7, fed, ALZ-801 tablet 265 mg twice daily (Cohort D), mean ± SD
[18] = 256.5 mg ALZ-801 capsules, day 1
[19] = repeated 256.5 mg ALZ-801 capsules, day 7
[20] = Regimen A: 171 mg tablet, fasted, n = 10
[21] = Regimen B: 205 mg tablet, fasted, n = 11
[22] = Regimen C: 205 mg tablet, fed, n = 12
[23] = day 7 vs day 1, 171 and 256.5 mg capsules, fasted
[24] = 205 mg ALZ-801 tablets fed (Regimen C) vs fasted

Structure (SMILES): CC(C)[C@H](N)C(=O)NCCCS(=O)(=O)O [ALZ-801, 3-(L-valyl) amino-1-propanesulfonic acid]
- Tmax ([1]; 256.5 mg, T max, ALZ-801 capsule 171 and 256.5 mg, day 1, fasted): 0.5 h
- Tmax ([1]; 256.5 mg, Tmax, Cohort C, capsule, fed, 256.5 mg QD, Day 1, median (range)): ~1 h
- half-life ([1]; 256.5 mg, ALZ-801 capsule 171 and 256.5 mg, day 1, fasted): ~1 h
- AUC [1, 10]: 10300 ng·h/mL
- AUC [1, 11]: 11200 ng·h/mL
- AUC [1, 12]: 10300 ng·h/mL
- AUC [1, 13]: 11200 ng·h/mL
- Cmax [1, 14]: 4960 ± 2650 ng/mL
- Tmax [1, 15]: 2.45 ± 0.848 h
- Tmax [1, 16]: 2.11 ± 0.553 h
- half-life [1, 14]: 1.05 ± 0.16 h
- half-life [1, 17]: 1.11 ± 0.263 h
- Tmax ([1]; 340 mg, T max, day 14, dosing in the fasted state): ~0.5 h
- half-life ([1]; irrespective of dosing regimen and day): ~1 h
- lower C max in fed than fasted state [1, 18]: 25%
- lower C max for 265 mg tablet than 256.5 mg capsule ([1]; day 1): 22%
- lower C max in fed than fasted state [1, 19]: 30%
- half-life ([2]; human, oral): < 1 h
- Tmax ([2]; human, oral, 171 mg): 1 h
- Tmax ([2]; human, oral, 205 mg): 0.5 h
- Mean Ae ([3]; Day 1, ALZ-801 tablet 265 mg): 22.5 mg
- Mean Ae ([3]; Day 7, ALZ-801 tablet 265 mg): 24.1 mg
- CL renal ([3]; Day 1, ALZ-801 tablet 265 mg): 36.4 ± 10.7 mL/min
- CL renal ([3]; Day 7, ALZ-801 tablet 265 mg): 35.9 ± 19.9 mL/min
- tolerability ([4]; oral, capsule or tablet, healthy volunteers): well tolerated
- dose-limiting toxicity or maximum tolerated dose ([4]; over 2 weeks of dosing at doses up to 342 mg twice daily): no dose-limiting toxicity or maximum tolerated dose (MTD) was observed; also recorded: no dose-limiting toxicity was observed
- Chills [5, 20]: 0
- Flatulence [5, 20]: 0
- Flushing [5, 20]: 0
- Gastrointestinal disorders [5, 20]: 4
- General disorders and administration site conditions [5, 20]: 0
- Headache [5, 20]: 0
- Nausea [5, 20]: 4
- Nervous system disorders [5, 20]: 0
- Somnolence [5, 20]: 0
- Subjects reporting AEs [5, 20]: 4
- Vascular disorders [5, 20]: 0
- Vomiting [5, 20]: 1
- Chills [5, 21]: 0
- Flatulence [5, 21]: 0
- Flushing [5, 21]: 0
- Gastrointestinal disorders [5, 21]: 4
- General disorders and administration site conditions [5, 21]: 0
- Headache [5, 21]: 0
- Nausea [5, 21]: 4
- Nervous system disorders [5, 21]: 0
- Somnolence [5, 21]: 0
- Subjects reporting AEs [5, 21]: 4
- Vascular disorders [5, 21]: 0
- Vomiting [5, 21]: 1
- Chills [5, 22]: 0
- Flatulence [5, 22]: 0
- Flushing [5, 22]: 0
- Gastrointestinal disorders [5, 22]: 0
- General disorders and administration site conditions [5, 22]: 0
- Headache [5, 22]: 0
- Nausea [5, 22]: 0
- Nervous system disorders [5, 22]: 0
- Somnolence [5, 22]: 0
- Subjects reporting AEs [5, 22]: 0
- Vascular disorders [5, 22]: 0
- Vomiting [5, 22]: 0
- Subjects reporting AEs ([5]; Regimen D: 342 mg (2 × 171 mg tablets), fed, n = 12): 3
- Chills ([5]; Regimen D: 342 mg, fed, n = 12): 0
- Flatulence ([5]; Regimen D: 342 mg, fed, n = 12): 0
- Flushing ([5]; Regimen D: 342 mg, fed, n = 12): 0
- Gastrointestinal disorders ([5]; Regimen D: 342 mg, fed, n = 12): 3
- General disorders and administration site conditions ([5]; Regimen D: 342 mg, fed, n = 12): 0
- Headache ([5]; Regimen D: 342 mg, fed, n = 12): 0
- Nausea ([5]; Regimen D: 342 mg, fed, n = 12): 3
- Nervous system disorders ([5]; Regimen D: 342 mg, fed, n = 12): 0
- Somnolence ([5]; Regimen D: 342 mg, fed, n = 12): 0
- Vascular disorders ([5]; Regimen D: 342 mg, fed, n = 12): 0
- Vomiting ([5]; Regimen D: 342 mg, fed, n = 12): 0
- onset of nausea ([5]; following fasted dosing): 0.5 to 1 h
- onset of nausea ([5]; following fed dosing): 1.5 to 2.5 h
- tolerability ([5]; tablet SAD study (Study 3)): well tolerated

- AUC [1, 10]: 3300 ± 608 ng·h/mL
- AUC [1, 11]: 4100 ± 687 ng·h/mL
- AUC [1, 12]: 3650 ± 670 ng·h/mL
- AUC [1, 13]: 5020 ± 859 ng·h/mL
- Cmax [1, 14]: 759 ± 163 ng/mL
- Cmax [1, 17]: 865 ± 172 ng/mL
- Tmax [1, 15]: 3.56 ± 0.88 h
- Tmax [1, 16]: 2.9 ± 0.603 h
- half-life [1, 14]: 8.94 ± 1.35 h
- half-life [1, 17]: 36.1 ± 4.15 h
- lower C max in fed than fasted state [1, 18]: approximately 13%
- accumulation ratio AUC12 [1, 23]: 1.3
- accumulation ratio C max [1, 23]: 1.2
- lower C max for 265 mg tablet than 256.5 mg capsule ([1]; day 1): approximately 12%
- lower C max for 265 mg tablets than 256.5 mg capsules ([1]; fed, day 7): 11%
- lower C max in fed than fasted state [1, 19]: ~18%
- half-life ([2]; human, oral, 171 mg): 12.9 h
- Tmax ([2]; human, oral, 205 mg): 1.5 h
- half-life ([2]; human, oral, 205 mg): 16.5 h
- AUC(0-t) ([2]; human, oral, 205 mg, AUCt, 205 mg ALZ-801 tablets, fed (Regimen C)): 2990 ng·h/mL
- Cmax ([2]; human, oral, 205 mg, 205 mg ALZ-801 tablets, fed (Regimen C)): 638 ng/mL
- Cmax ([2]; human, oral, 342 mg, 342 mg ALZ-801 tablets, fed (Regimen D)): 978 ng/mL
- delay of T max with food [2, 24]: approximately 30 min
- reduced C max with food [2, 24]: 17%
- fold increase in C max for 1.7-fold increase in dose ([2]; 342 mg (Regimen D) vs 205 mg ALZ-801 tablets, fed): 1.5 fold
- interindividual variability for exposure ([2]; ALZ-801 tablet, fed and fasted states): 20–35%
- CL renal ([3]; Day 1, ALZ-801 tablet 265 mg): 201 ± 48.2 mL/min
- CL renal ([3]; Day 7, ALZ-801 tablet 265 mg): 194 ± 85.1 mL/min
- projected plasma tramiprosate AUC12 ([7]; fasted): approximately 4844 ng/mL h
- projected plasma tramiprosate AUC12 ([7]; fasted and fed combined): ~4502 ng·h/mL
- projected plasma tramiprosate AUC12 ([7]; fed): ~4360 ng·h/mL
- Projected brain average concentration (C ss,av) ([7]; projected steady state, ALZ-801 tablet 265 mg twice daily, humans, 14C method): approximately 550 nM
- brain:plasma ratio (brain penetration), steady state ([7]; rodent, 14C method, projected after steady-state dosing): ~ 40%
- half-life ([9]; after tramiprosate LF capsule 100 mg): 5.9 ± 5.22 h
- half-life ([9]; after tramiprosate MR tablet 100 mg): 4.99 ± 2.66 h
Structure (SMILES): NCCCS(=O)(=O)O [tramiprosate, 3-amino-1-propanesulfonic acid]
- ADAS-cog difference compared with placebo ([6]; APOE4 carriers): 2 point
- ADAS-cog difference compared with placebo ([6]; APOE4 homozygous (APOE4/4) patients): 4 point
- CSF drug levels ([6]; oral tramiprosate 150 mg twice daily for 78 weeks): 60 nM
- mean plasma exposure AUC12 ([6]; tramiprosate 150 mg twice daily, 78 weeks, phase III): 4429 ng·h/mL
- Mean Ae ([3]; Day 1, ALZ-801 tablet 265 mg): 44.0 mg
- Mean Ae ([3]; Day 7, ALZ-801 tablet 265 mg): 58.4 mg
- reduction in brain amyloid plaque load [8]: ~ 30%
